In data set [1] the target is T1, Retinoic acid receptor RXR-alpha (Homo sapiens) (UniProt P19793).
T1 sequence (whole entry): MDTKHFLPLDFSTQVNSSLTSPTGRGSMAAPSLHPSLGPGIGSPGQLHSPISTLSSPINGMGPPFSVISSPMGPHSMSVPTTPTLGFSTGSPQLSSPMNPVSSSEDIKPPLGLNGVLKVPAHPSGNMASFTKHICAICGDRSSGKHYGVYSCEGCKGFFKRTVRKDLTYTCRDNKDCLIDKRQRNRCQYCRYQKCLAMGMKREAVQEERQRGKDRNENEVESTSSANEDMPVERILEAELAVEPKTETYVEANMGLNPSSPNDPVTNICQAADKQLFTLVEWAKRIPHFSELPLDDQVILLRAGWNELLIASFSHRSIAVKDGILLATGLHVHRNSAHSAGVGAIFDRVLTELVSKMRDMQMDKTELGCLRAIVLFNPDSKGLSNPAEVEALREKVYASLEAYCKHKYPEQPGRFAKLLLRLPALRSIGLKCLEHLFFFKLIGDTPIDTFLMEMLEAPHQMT
Description: Activation of human RXRalpha activity expressed in COS1 cells assessed as induction ratio at 50 uM after 12 hrs by RXRE-luciferase reporter gene assay relative to untreated control. Type of data set: cell-based. Particulars: COS-1. In a few lines: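 COS-1 cells transiently co-transfected per well with 100 ng RXRE-firefly luciferase reporter, 50 ng human RXRα expression vector and 3 ng Renilla luciferase vector using Lipofectamine 2000 for 24 h, then exposed to compound for a further 12 h. Dual-luciferase read-out. Induction ratio taken at 50 µM test concentration.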
For orientation: A reporter such as luciferase makes a cellular process visible.

Data set [2] in a line: Cytotoxicity against African green monkey COS1 cells assessed as cell survival. The class given is cell-based. The arrangement: concentration or dose not given beside the values. Particulars: chlorocebus aethiops, COS-1 cells; read-out: Activity.

In ChEMBL document CHEMBL2321659, “Design, synthesis, and biological evaluation of indenoisoquinoline rexinoids with chemopreventive potential” (J Med Chem, 2013) one finds Ratio and viability data, which are given here for 82 compounds.

With `O=CCCn1c2c(c3ccc([N+](=O)[O-])cc3c1=O)C(=O)c1ccccc1-2`, the Ratio in data set [1] was under 1.
On the same count and under the same terms, next, `NCCCn1c2c(c3ccc(NC(=O)CCCC(=O)O)cc3c1=O)C(=O)c1ccccc1-2`: under 1; `CC(=O)Nc1ccc2c3c(n(CCCN=[N+]=[N-])c(=O)c2c1)-c1ccccc1C3=O`: under 1.
For the compound `Cn1c2c(c3ccc(CC(=O)O)cc3c1=O)C(=O)c1ccccc1-2`, the Ratio in data set [1] was under 1.
For `Nc1ccc2c3c(n(CCCO)c(=O)c2c1)-c1ccccc1C3=O`, in data set [1], the Ratio is under 1.
Same read-out and setting: next, `Cn1c2c(c3ccc(C#N)cc3c1=O)C(=O)c1ccccc1-2`: under 1.
Turning to `CNc1ccc2c3c(n(CCCNC(=O)OC(C)(C)C)c(=O)c2c1)-c1ccccc1C3O` (configuration not stated), the Ratio in data set [1] is under 1.
As for `CCOC(=O)CNc1ccc2c3c(n(C)c(=O)c2c1)-c1ccccc1C3=O`, the Ratio in data set [1] was under 1.
Regarding `N#Cc1ccc2c3c(n(CCCn4ccnc4)c(=O)c2c1)-c1ccccc1C3=O`, the Ratio in data set [1] is under 1.
With `NCCCn1c2c(c3ccc(NC(=O)C(=O)O)cc3c1=O)C(=O)c1ccccc1-2`, in data set [1], the Ratio is under 1.
Turning to `COC(=O)c1ccc2c3c(n(CCCn4ccnc4)c(=O)c2c1)-c1ccccc1C3=O`, the Ratio in data set [1] was under 1.
For the compound `NC(=O)CCn1c2c(c3ccccc3c1=O)C(=O)c1ccccc1-2`, the Ratio in data set [1] was under 1.
On the same count and under the same terms, next, `Cn1c2c(c3ccc(CCCC(=O)O)cc3c1=O)C(=O)c1ccccc1-2`: under 1; `Nc1ccc2c3c(n(CCCCl)c(=O)c2c1)-c1ccccc1C3=O`: under 1; `COC(=O)C(=O)Nc1ccc2c3c(n(CCCN)c(=O)c2c1)-c1ccccc1C3=O`: under 1.
On to `COc1ccc2c(c1)C(=O)c1c-2n(CCCN)c(=O)c2cc(N(C)C)ccc12`, for which the Ratio in data set [1] is under 1.
Regarding `CN(C)CCCn1c2c(c3ccc(C#N)cc3c1=O)C(=O)c1cc3c(cc1-2)OCO3`, the Ratio in data set [1] was under 1.
With `NCCCn1c2c(c3ccc(NC(=O)CCC(=O)O)cc3c1=O)C(=O)c1ccccc1-2`, the Ratio in data set [1] is under 1.
Turning to `COCCCn1c2c(c3ccc([N+](=O)[O-])cc3c1=O)C(=O)c1ccccc1-2`, the Ratio in data set [1] was under 1.
Take `Cn1c2c(c3ccc(NCC(=O)O)cc3c1=O)C(=O)c1ccccc1-2`: the Ratio in data set [1] is under 1.
With `CC(C)(C)OC(=O)NCCCn1c2c(c3ccc([N+](=O)[O-])cc3c1=O)C(=O)c1ccccc1-2`, the Ratio in data set [1] was under 1.
Same read-out and setting: next, `COC(=O)c1ccc2c3c(n(CCCN4CCOCC4)c(=O)c2c1)-c1ccccc1C3=O`: under 1.
In the case of `CC(=O)Nc1ccc2c3c(n(CCCO)c(=O)c2c1)-c1ccccc1C3=O`, the Ratio in data set [1] was under 1.
Take `NCCCn1c2c(c3ccc(NC(=O)CC(=O)O)cc3c1=O)C(=O)c1ccccc1-2`: the Ratio in data set [1] is under 1.
As for `COC(=O)CCCC(=O)Nc1ccc2c3c(n(CCCN)c(=O)c2c1)-c1ccccc1C3=O`, in data set [1], the Ratio is under 1.
Still for that read-out and setting: next, `CNc1ccc2c3c(n(CCCN)c(=O)c2c1)-c1ccccc1C3O` (configuration not stated): under 1.
The same measure, in the same setting: next, `NCCCn1c2c(c3ccc(NC(=O)CCCCC(=O)O)cc3c1=O)C(=O)c1ccccc1-2`: under 1; `CNCCCn1c2c(c3ccc(N)cc3c1=O)C(O)c1ccccc1-2` (configuration not stated): under 1; `CCCCn1c2c(c3ccccc3c1=O)C(=O)c1ccccc1-2`: under 1.
Turning to `COC(CCn1c2c(c3ccc([N+](=O)[O-])cc3c1=O)C(=O)c1ccccc1-2)OC`, the Ratio in data set [1] was under 1.
For `COC(=O)/C=C/c1ccc2c3c(n(C)c(=O)c2c1)-c1ccccc1C3=O`, in data set [1], the Ratio was under 1.
Take `N#Cc1ccc2c3c(n(CCCN4CCOCC4)c(=O)c2c1)-c1ccccc1C3=O`: the Ratio in data set [1] is under 1.
Consider `Cn1c2c(c3ccc(Br)cc3c1=O)C(=O)c1ccccc1-2`, for which, in data set [1], the Ratio was under 1.
On to `CNc1ccc2c3c(n(CCCN)c(=O)c2c1)-c1ccccc1C3=O`, for which the viability in data set [2] was 45.9%.
Turning to `NCCCn1c2c(c3ccc(N)cc3c1=O)C(O)c1ccccc1-2` (configuration not stated), the Ratio in data set [1] was under 1.
Turning to `O=C(O)CCn1c2c(c3ccccc3c1=O)C(=O)c1ccccc1-2`, in data set [1], the Ratio is under 1.
Take `COC(=O)CCCCC(=O)Nc1ccc2c3c(n(C)c(=O)c2c1)-c1ccccc1C3=O`: in data set [1], the Ratio was under 1.
With `COc1ccc2c(c1)C(=O)c1c-2n(CCCN)c(=O)c2cc(OC)c(OC)cc12`, in data set [1], the Ratio is under 1.
Same read-out and setting: the value for `[N-]=[N+]=NCCCn1c2c(c3ccc([N+](=O)[O-])cc3c1=O)C(=O)c1ccccc1-2` was under 1; that for `Cn1c2c(c3ccc(I)cc3c1=O)C(=O)c1ccccc1-2` was under 1; that for `CC(C)(C)OC(=O)NCCCn1c2c(c3ccc(N)cc3c1=O)C(=O)c1ccccc1-2` was under 1.
In the case of `COC(=O)CCCC(=O)Nc1ccc2c3c(n(C)c(=O)c2c1)-c1ccccc1C3=O`, the Ratio in data set [1] is under 1.
Take `COC(=O)Cc1ccc2c3c(n(C)c(=O)c2c1)-c1ccccc1C3=O`: the Ratio in data set [1] is under 1.
In the case of `[N-]=[N+]=NCCn1c2c(c3ccc([N+](=O)[O-])cc3c1=O)C(=O)c1ccccc1-2`, the Ratio in data set [1] was under 1.
As for `CNCCCn1c2c(c3ccc(N)cc3c1=O)C(=O)c1ccccc1-2`, the viability in data set [2] stood at 53%.
`Cn1c2c(c3ccc(NC(=O)CC(=O)O)cc3c1=O)C(=O)c1ccccc1-2`: in data set [1], the Ratio is under 1.
On the same count and under the same terms, the value for `Cn1c2c(c3ccc([N+](=O)[O-])cc3c1=O)C(=O)c1ccccc1-2` was under 1; that for `Cn1c2c(c3ccc(/C=C/C(=O)O)cc3c1=O)C(=O)c1ccccc1-2` was under 1.
For `COC(=O)CCCCC(=O)Nc1ccc2c3c(n(CCCN)c(=O)c2c1)-c1ccccc1C3=O`, in data set [1], the Ratio was under 1.
Turning to `CC(=O)NCCCn1c2c(c3ccc([N+](=O)[O-])cc3c1=O)C(=O)c1ccccc1-2`, the Ratio in data set [1] is under 1.
On the same count and under the same terms, the value for `CCOC(CCn1c2c(c3ccc([N+](=O)[O-])cc3c1=O)C(=O)c1ccccc1-2)OCC` was under 1.
Consider `Cc1cc2c(cc1C1(c3ccc(C(=O)O)cn3)CC1)C(C)(C)CCC2(C)C`, for which, in data set [2], the viability worked out at 84.3%.
`O=C1c2ccccc2-c2c1c1ccc([N+](=O)[O-])cc1c(=O)n2CCCCO`: the Ratio in data set [1] was under 1.
Regarding `COC(=O)CCC(=O)Nc1ccc2c3c(n(CCCN)c(=O)c2c1)-c1ccccc1C3=O`, the Ratio in data set [1] was under 1.
For `Cn1c2c(c3ccc(/C=C/C#N)cc3c1=O)C(=O)c1ccccc1-2`, the Ratio in data set [1] was under 1.
As for `O=C(O)CCn1c2c(c3ccc([N+](=O)[O-])cc3c1=O)C(=O)c1ccccc1-2`, in data set [1], the Ratio was under 1.
Same read-out and setting: the value for `NC(=O)CCn1c2c(c3ccc([N+](=O)[O-])cc3c1=O)C(=O)c1ccccc1-2` was under 1; that for `Nc1ccc2c3c(n(CCCO)c(=O)c2c1)-c1ccccc1C3O` (configuration not stated) was under 1.
On to `COC(=O)CCC(=O)Nc1ccc2c3c(n(C)c(=O)c2c1)-c1ccccc1C3=O`, for which the Ratio in data set [1] is under 1.
In the case of `Cn1c2c(c3ccc(NC(=O)C(=O)O)cc3c1=O)C(=O)c1ccccc1-2`, the Ratio in data set [1] was under 1.
Turning to `O=C1c2ccccc2-c2c1c1ccc(Br)cc1c(=O)n2CCCO`, in data set [1], the Ratio is under 1.
On the same count and under the same terms, next, `Cc1ccc2c3c(n(C)c(=O)c2c1)-c1ccccc1C3=O`: under 1.
For the compound `O=C1c2ccccc2-c2c1c1ccccc1c(=O)n2CCCO`, the Ratio in data set [1] was under 1.
For `CN(C)c1ccc2c3c(n(CCCNC(=O)OC(C)(C)C)c(=O)c2c1)-c1ccccc1C3=O`, the Ratio in data set [1] was under 1.
Consider `O=C1c2ccccc2-c2c1c1ccc([N+](=O)[O-])cc1c(=O)n2CCCBr`, for which the Ratio in data set [1] is under 1.
Regarding `O=C1c2ccccc2-c2c1c1ccc([N+](=O)[O-])cc1c(=O)n2CCCCl`, the Ratio in data set [1] was under 1.
`Cn1c2c(c3ccccc3c1=O)C(=O)c1ccccc1-2`: in data set [1], the Ratio was under 1.
On to `COCCCn1c2c(c3ccccc3c1=O)C(=O)c1ccccc1-2`, for which, in data set [1], the Ratio is under 1.
For the compound `O=C1c2ccccc2-c2c1c1ccc([N+](=O)[O-])cc1c(=O)n2CCCO`, the Ratio in data set [1] is under 1.
Consider `Cn1c2c(c3ccc(Cl)cc3c1=O)C(=O)c1ccccc1-2`, for which the Ratio in data set [1] was under 1.
For the compound `CNc1ccc2c3c(n(CCCNC(=O)OC(C)(C)C)c(=O)c2c1)-c1ccccc1C3=O`, the Ratio in data set [1] is under 1.
Take `Cn1c2c(c3ccc(C=O)cc3c1=O)C(=O)c1ccccc1-2`: the Ratio in data set [1] is under 1.
As to `O=C1c2ccccc2-c2c1c1ccc(Br)cc1c(=O)n2CCCn1ccnc1`, the Ratio in data set [1] is under 1.
Same read-out and setting: next, `Cn1c2c(c3ccc(C(=O)O)cc3c1=O)C(=O)c1ccccc1-2`: under 1.
On to `CC(=O)Nc1ccc2c3c(n(CCCCl)c(=O)c2c1)-c1ccccc1C3=O`, for which, in data set [1], the Ratio is under 1.
As for `COC(=O)c1ccc2c3c(n(C)c(=O)c2c1)-c1ccccc1C3=O`, the Ratio in data set [1] is under 1.
On to `COC(=O)CCCc1ccc2c3c(n(C)c(=O)c2c1)-c1ccccc1C3=O`, for which the Ratio in data set [1] is under 1.
Same read-out and setting: next, `Cn1c2c(c3ccc(C(N)=O)cc3c1=O)C(=O)c1ccccc1-2`: under 1; `COC(=O)CCn1c2c(c3ccc(Br)cc3c1=O)C(=O)c1ccccc1-2`: under 1; `COC(=O)C(=O)Nc1ccc2c3c(n(C)c(=O)c2c1)-c1ccccc1C3=O`: under 1.
As for `COC(=O)C#Cc1ccc2c3c(n(C)c(=O)c2c1)-c1ccccc1C3=O`, the Ratio in data set [1] is under 1.
For the compound `COC(=O)CC(=O)Nc1ccc2c3c(n(C)c(=O)c2c1)-c1ccccc1C3=O`, the Ratio in data set [1] was under 1.
